Test results taken from PMC9052940 (RSC Advances, 2020).
Like-named read-outs stand apart in the source and are kept apart here.

How the values were obtained:
[1] = cited from earlier work
[2] = parameter of the normalized HLD; cited from earlier work
[3] = 3%C10E4/n-octane/10^−2 M NaClaq; cited from earlier work
[4] = PIT-slope characterization; assay type: physicochemical; settings: molar fraction; added to 3%C10E4/n-octane/10^−2 M NaClaq
Summary of the method: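 Increasing amounts of test surfactant added to a reference system of 3% C10E4/n-octane/aqueous NaCl. The shift in phase inversion temperature was recorded against concentration and against molar fraction, x = moles added/(moles C10E4 + moles added). Pure n-alkyl-β-D-glucosides and maltosides served as linear references. Average error below 10%.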

[5] = calculated from NMR experiments in D2O solutions; cited from earlier work
[6] = a = turbid solutions close and above CMC

For CCCCCCCCCCCCCC(=O)OC[C@H]1OC(O)[C@H](O)[C@H]1O (single isomer, unassigned) [5-O-Xylose monoester (α, β isomers) C14], the CMC [1, 6] is given as 0.015 mmol/L and the γCMC [1, 6] is given as 36.0 mN m^−1.
For CCCCCCCCCCCCCCCC(=O)OC[C@H]1OC(O)[C@H](O)[C@H]1O (single isomer, unassigned) [5-O-Xylose monoester (α, β isomers) C16], the CMC [1, 6] is listed as 0.022 mmol/L and the γCMC [1, 6] is listed as 41.0 mN m^−1.
In the case of CCCCCCCCCCOCCOCCOCCOCCO [C10E4], the PACN1 [2] is listed as 8.2 and the “PIT (Phase Inversion Temperature) of the reference system” value [3] is listed as 23.9 °C.
In the case of CCCCCCCCCCCCO[C@H]1O[C@H](CO)[C@@H](O)[C@H](O)[C@H]1O [α-D-Glucoside C12], the CMC [1, 6] is listed as 0.042 mmol/L and the γCMC [1, 6] is listed as 41.2 mN m^−1.
For CCCCCCCCCCCCO[C@H]1O[C@H](CO)[C@@H](O[C@H]2O[C@H](CO)[C@@H](O)[C@H](O)[C@H]2O)[C@H](O)[C@H]1O [α-D-Maltoside C12], the CMC [1, 6] is listed as 0.12 mmol/L and the γCMC [1, 6] is listed as 35.9 mN m^−1.
In the case of CCCCCCCCO[C@@H]1O[C@H](CO)[C@@H](O)[C@H](O)[C@H]1O [β-D-Glucoside C8, n-octyl-β-D-glucoside], the CMC ([1]; ref 44) is listed as 25.0 mmol/L, the γCMC ([1]; ref 44) is listed as 30.1 mN m^−1 and the dPIT/dx [4] is listed as 77.8 °C.
For CCCCCCCCCCO[C@@H]1O[C@H](CO)[C@@H](O)[C@H](O)[C@H]1O [β-D-Glucoside C10], the CMC ([1]; ref 44) is given as 2.2 mmol/L, the γCMC ([1]; ref 44) is given as 27.7 mN m^−1 and the dPIT/dx [4] is given as 47.8 °C.
In the case of CCCCCCCCCCCCO[C@@H]1O[C@H](CO)[C@@H](O)[C@H](O)[C@H]1O [β-D-Glucoside C12], the CMC [1, 6] is listed as 0.13 mmol/L, the γCMC [1, 6] is listed as 33.1 mN m^−1 and the CMC ([1]; ref 44) is listed as 0.19 mmol/L. For the same compound, the γCMC ([1]; ref 44) was 39.4 mN m^−1 and the dPIT/dx [4] was 27.0 °C.
For CCCCCCCCO[C@@H]1O[C@H](CO)[C@@H](O[C@H]2O[C@H](CO)[C@@H](O)[C@H](O)[C@H]2O)[C@H](O)[C@H]1O [β-D-Maltoside C8], the CMC ([1]; ref 34) is listed as 23.2 mmol/L.
In the case of CCCCCCCCCO[C@@H]1O[C@H](CO)[C@@H](O[C@H]2O[C@H](CO)[C@@H](O)[C@H](O)[C@H]2O)[C@H](O)[C@H]1O [β-D-Maltoside C9], the CMC ([1]; ref 34) is listed as 6.50 mmol/L.
For CCCCCCCCCCO[C@@H]1O[C@H](CO)[C@@H](O[C@H]2O[C@H](CO)[C@@H](O)[C@H](O)[C@H]2O)[C@H](O)[C@H]1O [β-D-Maltoside C10], the CMC ([1]; ref 34) is listed as 2.19 mmol/L, the CMC ([1]; ref 45) is listed as 1.95 mmol/L and the γCMC ([1]; ref 45) is listed as 36.7 mN m^−1. For the same compound, the dPIT/dx [4] was 123.0 °C.
In the case of CCCCCCCCCCCCO[C@@H]1O[C@H](CO)[C@@H](O[C@H]2O[C@H](CO)[C@@H](O)[C@H](O)[C@H]2O)[C@H](O)[C@H]1O [β-D-Maltoside C12, n-dodecyl-β-D-maltoside], the CMC [1, 6] is listed as 0.13 mmol/L, the γCMC [1, 6] is listed as 33.1 mN m^−1 and the CMC ([1]; ref 34) is listed as 0.19 mmol/L. The CMC ([1]; ref 45) was 0.15 mmol/L, the γCMC ([1]; ref 45) was 35.3 mN m^−1 and the “Γeq (equilibrated surface excess)” value ([1]; ref 60) was 3.32 × 10^−6 mol m^−2. For the same compound, the “Diffusion coefficient of micelles” value [5] was 7 × 10^−11 m^2 s^−1 and the dPIT/dx [4] was 112.2 °C.
For CCCCCCCCCCCCCCO[C@@H]1O[C@H](CO)[C@@H](O[C@H]2O[C@H](CO)[C@@H](O)[C@H](O)[C@H]2O)[C@H](O)[C@H]1O [β-D-Maltoside C14], the CMC ([1]; ref 34) is listed as 0.0167 mmol/L and the dPIT/dx [4] is listed as 80.7 °C.
For CCCCCCCCCCCCCCCCO[C@@H]1O[C@H](CO)[C@@H](O[C@H]2O[C@H](CO)[C@@H](O)[C@H](O)[C@H]2O)[C@H](O)[C@H]1O [β-D-Maltoside C16], the CMC ([1]; ref 34) is listed as 0.00145 mmol/L and the dPIT/dx [4] is listed as 74.3 °C.
